Data taken from ChEMBL document CHEMBL1143268 (Bioorg Med Chem Lett, 2009).
≈ marks a conversion by molar mass, not a printed value.

How the values were obtained:
Liver = experiment: (§1) Metabolic stability in rat liver homogenate; format: ADME, tissue-based; settings: tissue homogenate
Cowpox virus [1] = experiment: Antiviral activity against Cowpox virus infected in human foreskin fibroblasts by plaque assay; format: functional, organism-based
Intestine = experiment: (§2) Metabolic stability in rat intestinal homogenate; format: ADME, tissue-based; settings: tissue homogenate
Vaccinia virus [2] = experiment: Antiviral activity against Vaccinia virus infected in human foreskin fibroblasts by plaque assay; format: functional, organism-based; settings: Orthopoxvirus vaccinia
[3] = Solubility in water; format: physicochemical
[4] = as §1; format: ADME, tissue-based; settings: liver homogenate
[5] = Permeability from apical to basolateral side in human Caco-2 cells after 21 days; format: ADME, cell-based; settings: read-out: permeability
Outline: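 Caco-2 monolayers were used 21 days post-seeding. Basolateral aliquots were taken at set intervals and replaced with HEPES buffer pH 7.4. Monolayer integrity was checked by transepithelial resistance.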

Caco-2 = experiment: Permeability from apical to basolateral side in human Caco-2 cells after 21 days relative to vidarabine; format: ADME, cell-based; settings: caco-2, 504 h
Outline: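 Caco-2 monolayers were used 21 days post-seeding, with integrity checked by transepithelial resistance. Basolateral aliquots were taken at set intervals and replaced with HEPES buffer pH 7.4.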

Plasma = format: ADME, cell-free; settings: rat
HFF = experiment: (§3) Cytotoxicity against HFF; format: cell-based; settings: human, hff
Outline: (§4)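 Cytotoxicity scored visually in uninfected human foreskin fibroblasts, reported as the 50% inhibitory concentration.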

HeLa [6] = experiment: Cellular uptake in human HeLa cells after 45 mins; format: ADME, cell-based; settings: 0.75 h
Outline: (§5)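 Direct uptake measured over 45 min and expressed as nmol/mg, in HeLa cells stably expressing hPEPT1 and in parental HeLa controls. Valacyclovir served as the positive control for hPEPT1 carrier-mediated uptake. Values are means ± SD of three experiments.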

HeLa [7] = experiment: Cellular uptake in human HeLa cells expressing human PEPT1 transporter after 45 mins; format: ADME, cell-based; settings: 0.75 h; outline: as §5
[8] = Oral bioavailability in human; format: ADME, organism-based; settings: in vivo
[9] = as §3; format: cell-based; settings: human, HFF cells; outline: as §4
Vaccinia virus [10] = experiment: Antiviral activity against Vaccinia virus infected in HFF by plaque assay in presence of deoxy-coformycin; format: functional, organism-based; settings: Orthopoxvirus vaccinia
[11] = Cytotoxicity against HFF in presence of deoxy-coformycin; format: cell-based; settings: human, HFF cells
Outline: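 Cytotoxicity was scored visually in uninfected HFF cells, with 1 μM deoxycoformycin present, and reported as the 50% inhibitory concentration.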

Cowpox virus [12] = experiment: Antiviral activity against Cowpox virus infected in HFF by plaque assay in presence of deoxy-coformycin; format: functional, organism-based
[13] = as §2; format: ADME, tissue-based, Intestine; settings: intestinal homogenate

Row | SMILES | t1/2 (Liver) | EC50 (Cowpox virus [1]) [µM] | t1/2 (Intestine) | EC50 (Vaccinia virus [2]) [µM] | solubility [3] [µg/mL] | t1/2 (Plasma) [min] | CC50 (HFF) [µM] | other results
1 | CC(C)C[C@@H](N)C(=O)OC[C@H]1O[C@@H](n2cnc3c(N)ncnc32)[C@@H](O)[C@@H]1O | 3.6 min | 2.5 | 2.4 min | 3 | > 10000 | – | – | –
2 | Nc1ncnc2c1ncn2[C@@H]1O[C@H](COC(=O)[C@@H](N)Cc2ccccc2)[C@@H](O)[C@@H]1O | – | 3.5 | 16.2 min | 1.8 | > 10000 | – | – | half-life [4]: 1.02 min; Papp A→B [5]: 0.668 ×10⁻⁶ cm/s; fold change (FC) (Caco-2): 8.05
3 | CC[C@H](C)[C@@H](N)C(=O)OC[C@H]1O[C@@H](n2cnc3c(N)ncnc32)[C@@H](O)[C@@H]1O | 18.6 min | 3.5 | 474 min | 2.9 | > 10000 | 96.6 | – | –
4 | CC(C)[C@@H](N)C(=O)OC[C@H]1O[C@@H](n2cnc3c(N)ncnc32)[C@@H](O)[C@@H]1O | 27.6 min | 8 | Stable | 4.1 | > 10000 | 615.6 | > 100 | Papp A→B [5]: 0.601 ×10⁻⁶ cm/s; fold change (FC) (Caco-2): 7.2
5 | Nc1ncnc2c1ncn2[C@@H]1O[C@H](COC(=O)[C@H](N)Cc2ccccc2)[C@@H](O)[C@@H]1O | 6 min | 4 | 35.4 min | 2.3 | > 10000 | – | > 100 | –
6 | CC(C)C[C@H](N)C(=O)OC[C@H]1O[C@@H](n2cnc3c(N)ncnc32)[C@@H](O)[C@@H]1O | 3 min | 3 | 1.8 min | 3.3 | > 10000 | – | > 100 | –
7 | Nc1ncnc2c1ncn2[C@@H]1O[C@H](COC(=O)[C@H](N)CC(=O)O)[C@@H](O)[C@@H]1O | – | 4 | – | 2.5 | > 10000 | – | > 100 | –
8 | Nc1ncnc2c1ncn2[C@@H]1O[C@H](COC(=O)C[C@@H](N)C(=O)O)[C@@H](O)[C@@H]1O | – | 25 | – | 3.5 | > 10000 | – | > 100 | –
9 | COC(=O)[C@H](NP(=O)(OC[C@H]1O[C@@H](n2cnc3c(N)ncnc32)[C@@H](O)[C@@H]1O)Oc1ccccc1)C(C)C (some centres not stated) | 355 min | – | 1099 min | – | > 10000 | 21 | – | –
10 | CC(C)[C@H](N)C(=O)OC[C@H]1O[C@@H](n2cnc3c(N)ncnc32)[C@@H](O)[C@@H]1O | 1.8 min | 4 | 18 min | 4.8 | > 10000 | 7.8 | – | Drug uptake (HeLa [6]): 3.9 nmol/mg; Drug uptake (HeLa [7]): 80.3 nmol/mg
11 | CC[C@H](C)[C@H](N)C(=O)OC[C@H]1O[C@@H](n2cnc3c(N)ncnc32)[C@@H](O)[C@@H]1O | 3.6 min | 2.5 | 34.8 min | 4.5 | > 10000 | 215 | > 100 | Drug uptake (HeLa [6]): 7.5 nmol/mg; Papp A→B [5]: 1.03 ×10⁻⁶ cm/s; Drug uptake (HeLa [7]): 202 nmol/mg; fold change (FC) (Caco-2): 12.4
12 | COC(=O)[C@@H](NP(=O)(OC[C@H]1O[C@@H](n2cnc3c(N)ncnc32)[C@@H](O)[C@@H]1O)Oc1ccccc1)C(C)C (some centres not stated) | Stable | – | Stable | – | > 10000 | 18 | – | –
13 | Nc1ccn(C[C@@H](CO)OCP(=O)(O)O)c(=O)n1.O.O [CIDOFOVIR] | – | – | – | – | – | – | – | bioavailability [8]: 2%
14 | CC(C)[C@H](N)C(=O)OCCOCn1cnc2c(=O)[nH]c(N)nc21 [VALACYCLOVIR] | – | – | – | – | – | – | – | Drug uptake (HeLa [6]): 11.6 nmol/mg; Drug uptake (HeLa [7]): 221 nmol/mg
15 | Nc1ncnc2c1ncn2[C@@H]1O[C@H](CO)[C@@H](O)[C@@H]1O [VIDARABINE] | – | 12.6 | – | 6.2 | 470 (≈ 1.76 mM) | – | – | half-life [4]: 15 min; Papp A→B [5]: 0.083 ×10⁻⁶ cm/s; CC50 [9]: > 100 µM; EC50 (Vaccinia virus [10]): 1 µM; CC50 [11]: 90 µM; EC50 (Cowpox virus [12]): 1.4 µM; half-life [13]: 3 min
